Measured values: ChEMBL document CHEMBL1126147 (J Med Chem, 1992)
Calls of active or inactive are those of the source. The calls are words filed in the database; no cut-off is given here.

Legend:
Rattus norvegicus [1] = test: In vivo inhibition of sorbitol accumulation in the sciatic nerve in streptozotocin induced diabetic rat model at a concentration of 10 mg/kg; NS=not significant; assay type: functional, organism-based; set-up: dose 10 mg/kg
In short: (§1)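 Rats (n = 4) were made diabetic with a single iv dose of streptozotocin (86 mg/kg). Compound was given by oral gavage at 4, 7 and 24 h. Animals were killed at 27 h and sciatic nerve sorbitol measured. Percent inhibition is relative to untreated diabetic rats (n = 4), with significance by Student's t test (p < 0.05).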

[2] = target: T1, Aldo-keto reductase family 1 member B1 (Homo sapiens, UniProt P15121); test: In vitro inhibitory activity against aldose reductase isolated from human placenta
Rattus norvegicus [3] = test: In vivo inhibition of sorbitol accumulation in the sciatic nerve in streptozotocin induced diabetic rat model at a concentration of 25 mg/kg; assay type: functional; in short: as §1
Rattus norvegicus [4] = test: In vivo inhibition of sorbitol accumulation in the sciatic nerve in streptozotocin induced diabetic rat model at a concentration of 10 mg/kg; assay type: functional; in short: as §1
Rattus norvegicus [5] = test: In vivo inhibition of sorbitol accumulation in the sciatic nerve in streptozotocin induced diabetic rat model at a concentration of 25 mg/kg; NS=not significant; assay type: functional, organism-based; set-up: dose 25 mg/kg; in short: as §1
Rattus norvegicus [6] = test: In vivo inhibition of sorbitol accumulation in the sciatic nerve in streptozotocin induced diabetic rat model at a concentration of 100 mg/kg; assay type: functional; in short: as §1
[7] = target: T1, Aldo-keto reductase family 1 member B1; test: In vitro inhibitory activity against aldose reductase isolated from human placenta at 10e-5 M
In short: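 Aldose reductase purified from human placenta; DL-glyceraldehyde as substrate with NADPH as cofactor; enzyme inhibition measured in vitro.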

Cc1ccccc1-c1noc(Cn2nc(CC(=O)O)c3ccccc3c2=O)n1
inhibition (Rattus norvegicus [1]): inactive
IC50 [2]: 64 nM

O=C(O)Cc1nn(Cc2nc(-c3ccccc3)ns2)c(=O)c2ccccc12
IC50 [2]: 2200 nM

O=C(O)Cc1nn(Cc2csnc2-c2ccccc2)c(=O)c2ccccc12
IC50 [2]: 10000 nM

O=C(O)Cc1nn(Cc2noc(-c3ccccc3Cl)n2)c(=O)c2ccccc12
IC50 [2]: 28 nM

O=C(O)Cc1nn(CC(=O)Nc2cc(C(F)(F)F)cc(C(F)(F)F)c2)c(=O)c2ccccc12
IC50 [2]: 1100 nM

O=C(O)Cc1nn(Cc2nc(-c3ccc(F)cc3F)no2)c(=O)c2ccccc12
inhibition in vivo at 25 mg/kg (Rattus norvegicus [3]): 46%
IC50 [2]: 630 nM

O=C(O)Cc1nn(CC(=O)Nc2cc(C(F)(F)F)ccc2O)c(=O)c2ccccc12
IC50 [2]: 200 nM

O=C(O)Cc1nn(Cc2cc3cc([N+](=O)[O-])ccc3s2)c(=O)c2ccccc12
inhibition (Rattus norvegicus [1]): inactive
IC50 [2]: 2200 nM

O=C(O)Cc1nn(Cc2nc(-c3ccccc3F)no2)c(=O)c2ccccc12
inhibition in vivo at 25 mg/kg (Rattus norvegicus [3]): 69%
IC50 [2]: < 10 nM

O=C(O)Cc1nn(CC(=O)Nc2ccccc2Cl)c(=O)c2ccccc12
IC50 [2]: 430 nM

O=C(O)Cc1nn(CC(=O)Nc2ccc(Cl)cc2)c(=O)c2ccccc12
IC50 [2]: 440 nM

O=C(O)Cc1nn(Cc2cc3c(Cl)cccc3s2)c(=O)c2ccccc12
IC50 [2]: 110 nM

O=C(O)Cc1nn(Cc2nc(-c3ccccc3Br)no2)c(=O)c2ccccc12
inhibition in vivo at 10 mg/kg (Rattus norvegicus [4]): 27%
IC50 [2]: 6.5 nM

O=C(O)Cc1nn(Cc2nc3cc(Br)ccc3o2)c(=O)c2ccccc12
inhibition in vivo at 10 mg/kg (Rattus norvegicus [4]): 67%
IC50 [2]: 27 nM

O=C(O)Cc1nn(Cc2nc(-c3ccccc3)no2)c(=O)c2ccccc12
IC50 [2]: 160 nM

O=C(O)Cc1nn(Cc2ccc3ccccc3n2)c(=O)c2ccccc12
IC50 [2]: 59000 nM

O=C(O)Cc1nn(Cc2cc3cc(Cl)ccc3o2)c(=O)c2ccccc12
IC50 [2]: 150 nM

O=C(O)Cc1nn(C/C(S)=N/c2cccc(Cl)c2)c(=O)c2ccccc12
IC50 [2]: 50 nM

Cn1c(Cn2nc(CC(=O)O)c3ccccc3c2=O)nc2ccccc21
IC50 [2]: 4200 nM

O=C(O)Cc1nn(Cc2nc(-c3c(F)cccc3Cl)no2)c(=O)c2ccccc12
IC50 [2]: 240 nM

COc1ccccc1-c1noc(Cn2nc(CC(=O)O)c3ccccc3c2=O)n1
inhibition (Rattus norvegicus [5]): inactive
IC50 [2]: 470 nM

O=C(O)Cc1nn(Cc2cc3ccccc3[nH]2)c(=O)c2ccccc12
IC50 [2]: 870 nM

O=C(O)Cc1nn(Cc2snc3ccccc23)c(=O)c2ccccc12
IC50 [2]: 720 nM

O=C(O)Cc1nn(Cc2csc(-c3ccccc3)n2)c(=O)c2ccccc12
IC50 [2]: 8200 nM

O=C(O)Cc1nn(CC(=O)Nc2ccccc2C(F)(F)F)c(=O)c2ccccc12
IC50 [2]: 5900 nM

O=C(O)Cc1nn(CC(=O)Nc2ccc(C(F)(F)F)cc2)c(=O)c2ccccc12
IC50 [2]: 2100 nM

O=C(O)Cc1nn(Cc2cc3ccccc3s2)c(=O)c2ccccc12
inhibition in vivo at 100 mg/kg (Rattus norvegicus [6]): 77%
IC50 [2]: 120 nM

O=C(O)Cc1nn(Cc2cc3cc(Br)ccc3s2)c(=O)c2ccccc12
IC50 [2]: 1000 nM

O=C(O)Cc1nn(Cc2nc3cc(F)cc(F)c3o2)c(=O)c2ccccc12
inhibition in vivo at 10 mg/kg (Rattus norvegicus [4]): 78%
IC50 [2]: 3.2 nM

O=C(O)Cc1nn(Cc2csc(-c3ccccc3F)n2)c(=O)c2ccccc12
IC50 [2]: 460 nM

O=C(O)Cc1nn(Cc2nc3ccccc3o2)c(=O)c2ccccc12
IC50 [2]: 89 nM

O=C(O)Cc1nn(Cc2cc3cccnc3s2)c(=O)c2ccccc12
inhibition (Rattus norvegicus [5]): inactive
IC50 [2]: 420 nM

O=C(O)Cc1nn(Cc2nc(-c3ccccc3)cs2)c(=O)c2ccccc12
IC50 [2]: 34 nM

O=C(O)Cc1nn(CC(=O)Nc2cccc(F)c2)c(=O)c2ccccc12
IC50 [2]: 22 nM

O=C(O)Cc1nn(CC(=O)Nc2ccccc2)c(=O)c2ccccc12
IC50 [2]: 4900 nM

O=C(O)Cc1nn(Cc2nc3cc(Cl)cc(Cl)c3o2)c(=O)c2ccccc12
inhibition in vivo at 10 mg/kg (Rattus norvegicus [4]): 63%
IC50 [2]: 32 nM

O=C(O)Cc1nn(Cc2nc(-c3ccccc3)co2)c(=O)c2ccccc12
IC50 [2]: 3200 nM

O=C(O)Cc1nn(Cc2cn3ccc(Cl)cc3n2)c(=O)c2ccccc12
IC50 [2]: 37 nM

O=C(O)Cc1nn(Cc2noc(-c3ccccc3C(F)(F)F)n2)c(=O)c2ccccc12
IC50 [2]: 470 nM

O=C(O)Cc1nn(Cc2nc(-c3ccccc3Cl)ns2)c(=O)c2ccccc12
IC50 [2]: 1100 nM

O=C(O)Cc1nn(Cc2nc(-c3ccccc3Cl)no2)c(=O)c2ccccc12
inhibition (Rattus norvegicus [1]): inactive
inhibition in vivo at 25 mg/kg (Rattus norvegicus [3]): 75%
IC50 [2]: 23 nM

O=C(O)Cc1nn(CC(=O)Nc2cccc(Cl)c2)c(=O)c2ccccc12
IC50 [2]: 13 nM

O=C(O)Cc1nn(Cc2nc(-c3ccccc3)c(-c3ccccc3)o2)c(=O)c2ccccc12
IC50 [2]: 4500 nM

O=C(O)Cc1nn(CC(=O)Nc2cc(C(F)(F)F)ccc2Br)c(=O)c2ccccc12
IC50 [2]: 28 nM

O=C(O)Cc1nn(CC(=O)Nc2cc(C(F)(F)F)cc(C(F)(F)F)c2Br)c(=O)c2ccccc12
IC50 [2]: 2200 nM

O=C(O)Cc1nn(Cc2nc3cc(C(F)(F)F)ccc3s2)c(=O)c2ccccc12 [ZOPOLRESTAT]
inhibition in vivo at 10 mg/kg (Rattus norvegicus [4]): 80%

O=C(O)Cc1nn(Cc2nc3cc(C(F)(F)F)ccc3o2)c(=O)c2ccccc12
inhibition in vivo at 10 mg/kg (Rattus norvegicus [4]): 32%
IC50 [2]: 31 nM

O=C(O)Cc1nn(Cc2nc3ccc(Br)cc3o2)c(=O)c2ccccc12
IC50 [2]: 540 nM

O=C(O)Cc1nn(Cc2nc(-c3cccc(F)c3F)no2)c(=O)c2ccccc12
inhibition in vivo at 25 mg/kg (Rattus norvegicus [3]): 89%
IC50 [2]: 19 nM

O=C(O)Cc1nn(CC(=O)Nc2cccc(C(F)(F)F)c2)c(=O)c2ccccc12
IC50 [2]: 19 nM

O=C(O)Cc1nn(Cc2cc3cc(Cl)ccc3s2)c(=O)c2ccccc12
IC50 [2]: 250 nM

O=C(O)Cc1nn(Cc2cc3cc(F)ccc3s2)c(=O)c2ccccc12
inhibition in vivo at 25 mg/kg (Rattus norvegicus [3]): 49%
IC50 [2]: 150 nM

O=C(O)Cc1nn(CC(=S)Nc2cc(C(F)(F)F)ccc2Br)c(=O)c2ccccc12
IC50 [2]: 200 nM

O=C(O)Cc1nn(Cc2nc3cc4ccccc4cc3o2)c(=O)c2ccccc12
IC50 [2]: 3000 nM

O=C(O)Cc1nn(Cc2nnc(-c3ccccc3)o2)c(=O)c2ccccc12
IC50 [2]: 3100 nM

O=C(O)Cc1nn(Cc2nc(-c3ccccn3)no2)c(=O)c2ccccc12
inhibition (Rattus norvegicus [1]): inactive
IC50 [2]: 156 nM

O=C(O)Cc1nn(C/C(S)=N/c2cccc(C(F)(F)F)c2)c(=O)c2ccccc12
IC50 [2]: 52 nM

O=C(O)Cc1nn(CC(=O)Nc2cc(F)cc(F)c2O)c(=O)c2ccccc12
IC50 [2]: 170 nM

O=C(O)Cc1nn(Cc2nc(-c3ccc(Br)cc3)no2)c(=O)c2ccccc12
IC50 [2]: 4600 nM

O=C(O)Cc1nn(Cc2nc(-c3ccccc3C(F)(F)F)no2)c(=O)c2ccccc12
inhibition in vivo at 25 mg/kg (Rattus norvegicus [3]): 60%
IC50 [2]: 220 nM

O=C(O)Cc1nn(Cc2nc3cc(-c4ccccc4)ccc3o2)c(=O)c2ccccc12
IC50 [2]: 6100 nM

COc1cc(NC(=O)Cn2nc(CC(=O)O)c3ccccc3c2=O)cc(OC)c1OC
inhibition [7]: 20%

O=C(O)Cc1nn(Cc2cc(-c3ccccc3)ns2)c(=O)c2ccccc12
IC50 [2]: 670 nM

O=C(O)Cc1nn(Cc2ncc(-c3ccccc3)o2)c(=O)c2ccccc12
IC50 [2]: 660 nM

O=C(O)Cc1nn(Cc2nc3cc(Cl)ccc3o2)c(=O)c2ccccc12
inhibition in vivo at 10 mg/kg (Rattus norvegicus [4]): 72%
IC50 [2]: 78 nM
